Assay results collected from several papers.
Each line is one published result; the experiments were not run side by side.
Target: Mitogen-activated protein kinase kinase kinase 5 (MAP3K5, Homo sapiens, UniProt Q99683)
Sequence (Q99683 1-1374, as in one of the studies): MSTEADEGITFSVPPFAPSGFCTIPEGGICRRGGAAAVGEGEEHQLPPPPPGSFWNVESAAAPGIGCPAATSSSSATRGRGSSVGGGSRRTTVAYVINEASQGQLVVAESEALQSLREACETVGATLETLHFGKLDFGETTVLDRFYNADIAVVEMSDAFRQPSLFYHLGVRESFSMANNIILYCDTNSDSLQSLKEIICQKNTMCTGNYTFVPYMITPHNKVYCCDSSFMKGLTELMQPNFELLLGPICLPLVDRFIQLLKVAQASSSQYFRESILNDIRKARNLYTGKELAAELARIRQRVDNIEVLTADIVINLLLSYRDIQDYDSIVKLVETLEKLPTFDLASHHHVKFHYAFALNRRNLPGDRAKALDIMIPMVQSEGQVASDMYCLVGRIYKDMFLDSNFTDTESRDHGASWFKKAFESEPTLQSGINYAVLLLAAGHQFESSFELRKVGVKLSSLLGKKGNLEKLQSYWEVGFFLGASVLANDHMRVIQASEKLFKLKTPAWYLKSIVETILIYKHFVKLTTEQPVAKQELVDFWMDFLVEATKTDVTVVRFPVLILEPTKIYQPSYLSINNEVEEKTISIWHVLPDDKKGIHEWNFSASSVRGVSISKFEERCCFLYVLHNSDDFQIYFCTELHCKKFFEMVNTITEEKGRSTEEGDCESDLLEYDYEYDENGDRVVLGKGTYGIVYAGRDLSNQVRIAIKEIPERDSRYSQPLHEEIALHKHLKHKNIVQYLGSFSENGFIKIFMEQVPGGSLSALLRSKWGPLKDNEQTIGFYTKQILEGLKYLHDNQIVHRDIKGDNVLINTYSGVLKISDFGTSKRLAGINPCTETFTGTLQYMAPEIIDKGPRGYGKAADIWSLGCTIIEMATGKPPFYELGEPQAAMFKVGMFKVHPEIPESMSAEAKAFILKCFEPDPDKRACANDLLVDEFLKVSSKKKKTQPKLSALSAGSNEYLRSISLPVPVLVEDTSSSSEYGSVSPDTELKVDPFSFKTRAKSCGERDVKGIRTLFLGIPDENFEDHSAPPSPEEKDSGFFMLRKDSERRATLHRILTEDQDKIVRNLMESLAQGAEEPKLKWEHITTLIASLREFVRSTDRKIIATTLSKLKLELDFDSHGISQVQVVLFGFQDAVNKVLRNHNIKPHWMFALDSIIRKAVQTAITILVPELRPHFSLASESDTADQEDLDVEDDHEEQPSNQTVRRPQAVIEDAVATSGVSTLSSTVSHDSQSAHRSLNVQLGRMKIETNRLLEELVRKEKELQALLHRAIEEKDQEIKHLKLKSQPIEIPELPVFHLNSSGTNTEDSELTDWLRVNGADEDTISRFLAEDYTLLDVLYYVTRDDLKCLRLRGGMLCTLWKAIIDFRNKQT

SMILES | observed | method | concentration | remaining binding
c1cnn2ncc(-c3ccnc(N4CCC45COC5)n3)c2c1 | binding | – | 1 µM | 100%
Cc1nc(N2CC[C@@H](O)C2)ncc1-c1cc(C(F)(F)F)cc2[nH]ncc12 | binding | competition with immobilised ligand | 1 µM | 100%
Cc1cnn2ncc(-c3ccnc(N(C)C)n3)c2c1 | binding | – | 1 µM | 100%
COCCOc1nc(-c2ccc(Cl)nc2)nc2c1CN(C(=O)c1ncn3ccccc13)CC2 | cell-free assay | competition with immobilised ligand | 0.1 µM | 84%
FC(F)(F)Oc1cccc(-c2cnc3ccc(-c4ccncc4)nn23)c1 | cell-free assay | competition with immobilised ligand | 5 µM | 100%
Cn1cc(Cl)c2c(Oc3c(F)cc(Nc4cc(Cl)nc(N)n4)cc3F)ccnc21 | cell-free assay | competition with immobilised ligand | 0.1 µM | 97%
C=CC(=O)N1CCC(C(=O)NCC(=O)N2CCN(c3nc(-c4cnc(N)nc4C(F)F)nc(N4CCOCC4)n3)CC2)CC1 | binding | competition with immobilised ligand | 1 µM | 100%
O=C(c1ccc(Nc2nccc(-c3cc4ccccc4s3)n2)cc1)N1CCC(N2CCCC2)CC1 | binding | competition with immobilised ligand | 1 µM | 100%
N[C@@H]1CCN(c2nccc(-c3cnn4ncccc34)n2)C1 | binding | – | 1 µM | 100%
O=C(NCCCN1CCOCC1)c1ccc(Nc2ncc(Cl)c(-c3ccc(Cl)s3)n2)cc1 | binding | competition with immobilised ligand | 1 µM | 100%
CNC(=O)[C@@H]1CC[C@@H](n2c(-c3ccc4cnccc4c3)nc3ccc(C(=O)NCc4cccc(C(N)=O)c4)cc32)C1 | binding | competition with immobilised ligand | 1 µM | 92%
O=C(Nc1ccc(Oc2ccc(F)cc2)cc1)N1CCc2ncccc2[C@H]1c1ccc(F)cc1 | cell-free assay | competition with immobilised ligand | 1 µM | 87%
O=C(Nc1c[nH]nc1C(=O)NC1CCNCC1)c1cc(F)cc(F)c1 | binding | competition with immobilised ligand | 1 µM | 100%
O=C(c1ccc(Nc2ncc(Cl)c(-c3ccc(Cl)s3)n2)cc1)N1CCC(N2CCCC2)CC1 | binding | competition with immobilised ligand | 1 µM | 100%
Nc1ncc2c(n1)-c1c([nH]c3ccc(C#CC4CC4)cc13)CCCC2 | binding | competition with immobilised ligand | 1 µM | 100%
CN(CCCC(F)(F)F)c1nccc(-c2cnn3ncccc23)n1 | binding | – | 1 µM | 76%
c1cncc(-c2cccc(Nc3nccc(NC4CCCCC4)n3)c2)c1 | binding | competition with immobilised ligand | 10 µM | 100%
CN(c1nccc(-c2cnn3ncccc23)n1)C1CC1 | binding | – | 1 µM | 100%
C[C@H](c1ccnc(Nc2nc3ccc(-c4cc(N(C)C)ncn4)cc3[nH]2)c1)N1CCN(C(=O)CC(F)(F)F)CC1 | cell-free assay | competition with immobilised ligand | 0.1 µM | 100%
COc1ccnn2ncc(-c3ccnc(N(C)C)n3)c12 | binding | – | 1 µM | 100%
N#Cc1ccc(Nc2ccc3[nH]c(=O)[nH]c3c2)c(Cl)c1 | cell-free assay | competition with immobilised ligand | 1 µM | 90%
